According to ChEMBL document CHEMBL3045880, “Design and syntheses of novel N-(benzothiazol-5-yl)-4,5,6,7-tetrahydro-1H-isoindole-1,3(2H)-dione and N-(benzothiazol-5-yl)isoindoline-1,3-dione as potent protoporphyrinogen oxidase inhibitors” (J Agric Food Chem, 2011):

Key:
Brassica juncea [1] = assay: Herbicidal activity against Brassica juncea assessed as growth inhibition at 150 g/ha postemergence treatment measured after 15 days by Greenhouse test; assay type: functional; conditions: post-emergence, 360 h, read-out: GI
Summary of the method: (§1)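 Test compounds were made up as 100 g/L emulsifiable concentrates (DMF solvent, Tween-80 emulsifier) and diluted with water. About 20 seeds were sown 1–3 cm deep in clay soil (pH 6.5, 1.6% organic matter) in 9.5 cm pots, kept at 15–30 °C and 50% RH. Postemergence spray was applied to dicots at the 2-leaf stage and monocots at the 1-leaf stage. Controls were untreated and solvent-treated. Injury was scored visually at 15 days, with three replicates.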

Amaranthus retroflexus [2] = assay: Herbicidal activity against Amaranthus retroflexus assessed as growth inhibition at 150 g/ha postemergence treatment measured after 15 days by Greenhouse test; assay type: functional; conditions: post-emergence, 360 h, read-out: GI; summary of the method: as §1
[3] = biological target: T1, Protoporphyrinogen oxidase (Homo sapiens) (UniProt P50336); assay: Inhibition of Homo sapiens (human) recombinant protoporphyrinogen oxidase by fluorescence detection
T1 sequence (whole entry): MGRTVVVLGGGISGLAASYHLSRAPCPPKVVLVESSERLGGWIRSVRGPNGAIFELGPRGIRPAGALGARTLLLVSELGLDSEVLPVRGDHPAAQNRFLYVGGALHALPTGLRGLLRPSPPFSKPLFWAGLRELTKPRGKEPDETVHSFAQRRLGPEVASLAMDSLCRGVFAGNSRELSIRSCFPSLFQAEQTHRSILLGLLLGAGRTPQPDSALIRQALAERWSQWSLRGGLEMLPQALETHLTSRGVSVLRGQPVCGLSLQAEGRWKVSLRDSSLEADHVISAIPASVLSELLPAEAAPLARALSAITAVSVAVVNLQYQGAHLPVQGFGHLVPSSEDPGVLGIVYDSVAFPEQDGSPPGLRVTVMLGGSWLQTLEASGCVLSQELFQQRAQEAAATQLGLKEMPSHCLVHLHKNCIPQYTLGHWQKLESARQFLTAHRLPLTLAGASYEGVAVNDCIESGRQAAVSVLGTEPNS

Digitaria sanguinalis [4] = assay: Herbicidal activity against Digitaria sanguinalis (hairy crabgrass) assessed as growth inhibition at 150 g/ha postemergence treatment measured after 15 days by Greenhouse test; assay type: functional; conditions: post-emergence, 360 h, read-out: GI; summary of the method: as §1
Setaria faberi [5] = assay: Herbicidal activity against Setaria faberi (Giant Foxtail) assessed as growth inhibition at 150 g/ha postemergence treatment measured after 15 days by Greenhouse test; assay type: functional; conditions: post-emergence, 360 h, read-out: GI; summary of the method: as §1
Echinochloa crus-galli [6] = assay: Herbicidal activity against Echinochloa crus-galli (barnyard grass) assessed as growth inhibition at 150 g/ha postemergence treatment measured after 15 days by Greenhouse test; assay type: functional; conditions: post-emergence, 360 h, read-out: GI; summary of the method: as §1
Eclipta prostrata [7] = assay: Herbicidal activity against Eclipta prostrata assessed as growth inhibition at 150 g/ha postemergence treatment measured after 15 days by Greenhouse test; assay type: functional; conditions: post-emergence, 360 h, read-out: GI; summary of the method: as §1
Abutilon theophrasti [8] = assay: Herbicidal activity against Abutilon theophrasti (velvetleaf) assessed as growth inhibition at 150 g/ha postemergence treatment measured after 15 days by Greenhouse test; assay type: functional; conditions: post-emergence, 360 h, read-out: GI; summary of the method: as §1
Setaria faberi [9] = assay: Herbicidal activity against Setaria faberi (Giant Foxtail) assessed as growth inhibition at 37.5 g/ha postemergence treatment measured after 15 days by Greenhouse test; assay type: functional; conditions: post-emergence, 360 h, read-out: GI
Summary of the method: (§2)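 Postemergence greenhouse pot test. About 20 seeds per pot, sown 1-3 cm deep in clay soil (pH 6.5, 1.6% organic matter). Plants grown at 15-30 °C and 50% relative humidity. Compounds were made up as 100 g/L emulsifiable concentrates in DMF with Tween-80, then diluted in water. Dicots were sprayed at the 2-leaf stage and monocots at the 1-leaf stage. Controls were untreated and solvent-treated. Injury was scored visually after 15 days, three replicates per treatment.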

Echinochloa crus-galli [10] = assay: Herbicidal activity against Echinochloa crus-galli (barnyard grass) assessed as growth inhibition at 37.5 g/ha postemergence treatment measured after 15 days by Greenhouse test; assay type: functional; conditions: post-emergence, 360 h, read-out: GI; summary of the method: as §2
Setaria faberi [11] = assay: Herbicidal activity against Setaria faberi (Giant Foxtail) assessed as growth inhibition at 75 g/ha postemergence treatment measured after 15 days by Greenhouse test; assay type: functional; conditions: post-emergence, 360 h, read-out: GI; summary of the method: as §2
Amaranthus retroflexus [12] = assay: Herbicidal activity against Amaranthus retroflexus assessed as growth inhibition at 75 g/ha postemergence treatment measured after 15 days by Greenhouse test; assay type: functional; conditions: post-emergence, 360 h, read-out: GI; summary of the method: as §2
Abutilon theophrasti [13] = assay: Herbicidal activity against Abutilon theophrasti (velvetleaf) assessed as growth inhibition at 75 g/ha postemergence treatment measured after 15 days by Greenhouse test; assay type: functional; conditions: post-emergence, 360 h, read-out: GI; summary of the method: as §2
Amaranthus retroflexus [14] = assay: Herbicidal activity against Amaranthus retroflexus assessed as growth inhibition at 37.5 g/ha postemergence treatment measured after 15 days by Greenhouse test; assay type: functional; conditions: post-emergence, 360 h, read-out: GI; summary of the method: as §2
Abutilon theophrasti [15] = assay: Herbicidal activity against Abutilon theophrasti (velvetleaf) assessed as growth inhibition at 37.5 g/ha postemergence treatment measured after 15 days by Greenhouse test; assay type: functional; conditions: post-emergence, 360 h, read-out: GI; summary of the method: as §2
Echinochloa crus-galli [16] = assay: Herbicidal activity against Echinochloa crus-galli (barnyard grass) assessed as growth inhibition at 75 g/ha postemergence treatment measured after 15 days by Greenhouse test; assay type: functional; conditions: post-emergence, 360 h, read-out: GI; summary of the method: as §2
Eclipta prostrata [17] = assay: Herbicidal activity against Eclipta prostrata assessed as growth inhibition at 37.5 g/ha postemergence treatment measured after 15 days by Greenhouse test; assay type: functional; conditions: post-emergence, 360 h, read-out: GI; summary of the method: as §2
Brassica juncea [18] = assay: Herbicidal activity against Brassica juncea assessed as growth inhibition at 37.5 g/ha postemergence treatment measured after 15 days by Greenhouse test; assay type: functional; conditions: post-emergence, 360 h, read-out: GI; summary of the method: as §2
Digitaria sanguinalis [19] = assay: Herbicidal activity against Digitaria sanguinalis (hairy crabgrass) assessed as growth inhibition at 37.5 g/ha postemergence treatment measured after 15 days by Greenhouse test; assay type: functional; conditions: post-emergence, 360 h, read-out: GI; summary of the method: as §2
Digitaria sanguinalis [20] = assay: Herbicidal activity against Digitaria sanguinalis (hairy crabgrass) assessed as growth inhibition at 75 g/ha postemergence treatment measured after 15 days by Greenhouse test; assay type: functional; conditions: post-emergence, 360 h, read-out: GI; summary of the method: as §2
Eclipta prostrata [21] = assay: Herbicidal activity against Eclipta prostrata assessed as growth inhibition at 75 g/ha postemergence treatment measured after 15 days by Greenhouse test; assay type: functional; conditions: post-emergence, 360 h, read-out: GI; summary of the method: as §2
Brassica juncea [22] = assay: Herbicidal activity against Brassica juncea assessed as growth inhibition at 75 g/ha postemergence treatment measured after 15 days by Greenhouse test; assay type: functional; conditions: post-emergence, 360 h, read-out: GI; summary of the method: as §2

Ki [3] [µM]	Compound	inhibition of growth at 150 g/ha (Brassica juncea [1]) [%]	inhibition of growth at 150 g/ha (Amaranthus retroflexus [2]) [%]	inhibition of growth at 150 g/ha (Digitaria sanguinalis [4]) [%]	inhibition of growth at 150 g/ha (Setaria faberi [5]) [%]	inhibition of growth at 150 g/ha (Echinochloa crus-galli [6]) [%]	inhibition of growth at 150 g/ha (Eclipta prostrata [7]) [%]	other results
0.47	CCOC(=O)Sc1nc2cc(N3C(=O)C4=C(CCCC4)C3=O)c(Cl)cc2s1	< 50	50	< 50	< 50	< 50	50	
0.8	CCOC(=O)C(C)Sc1nc2cc(N3C(=O)C4=C(CCCC4)C3=O)c(Cl)cc2s1 (stereo unspecified)	< 50	60	< 50	< 50	< 50	60	
0.21	CC(C)OC(=O)CSc1nc2cc(N3C(=O)C4=C(CCCC4)C3=O)c(F)cc2s1	60	80	60	50	60	80	
0.28	CCCOC(=O)CSc1nc2cc(N3C(=O)C4=C(CCCC4)C3=O)c(F)cc2s1	60	80	60	< 50	60	80	
0.11	CCOC(=O)CCSc1nc2cc(N3C(=O)C4=C(CCCC4)C3=O)c(F)cc2s1	80	80	50	< 50	50	80	
0.18	CC(C)(C)OC(=O)CSc1nc2cc(N3C(=O)C4=C(CCCC4)C3=O)c(F)cc2s1	80	80	60	< 50	< 50	80	
1.66	CCOC(=O)CSc1nc2cc(N3C(=O)C4=C(CCCC4)C3=O)c(Cl)cc2s1	< 50	80	< 50	< 50	< 50	60	
0.32	CCOC(=O)CCSc1nc2cc(N3C(=O)C4=C(CCCC4)C3=O)c(Cl)cc2s1	60	60	< 50	< 50	< 50	60	
1.5	CC(C)OC(=O)CSc1nc2cc(N3C(=O)c4ccccc4C3=O)c(F)cc2s1		80	< 50	< 50	< 50	60	inhibition of growth at 150 g/ha (Abutilon theophrasti [8]): 80%

The next lines start with the compound.

Compound	Ki [3] [µM]	inhibition of growth at 150 g/ha (Brassica juncea [1]) [%]	inhibition of growth at 150 g/ha (Amaranthus retroflexus [2]) [%]	inhibition of growth at 150 g/ha (Digitaria sanguinalis [4]) [%]	inhibition of growth at 150 g/ha (Setaria faberi [5]) [%]	inhibition of growth at 150 g/ha (Echinochloa crus-galli [6]) [%]	inhibition of growth at 150 g/ha (Eclipta prostrata [7]) [%]	other results
CCOC(=O)CSc1nc2cc(N3C(=O)C4=C(CCCC4)C3=O)c(F)cc2s1	0.25	< 50	80	60	60	60	50	
CCOC(=O)CCSc1nc2cc(N3C(=O)c4ccccc4C3=O)c(Cl)cc2s1	3.76							
CCOC(=O)Sc1nc2cc(N3C(=O)c4ccccc4C3=O)c(F)cc2s1	0.51		80	< 50	< 50	< 50	80	inhibition of growth at 150 g/ha (Abutilon theophrasti [8]): 80%
COC(=O)CSc1nc2cc(N3C(=O)c4ccccc4C3=O)c(F)cc2s1	2.25							
CCOC(=O)CCCSc1nc2cc(N3C(=O)C4=C(CCCC4)C3=O)c(Cl)cc2s1	0.75	< 50	80	< 50	< 50	< 50	60	
CCOC(=O)C(C)Sc1nc2cc(N3C(=O)C4=C(CCCC4)C3=O)c(F)cc2s1 (stereo unspecified)	0.29	80	80	60	60	60	80	
COC(=O)Sc1nc2cc(N3C(=O)C4=C(CCCC4)C3=O)c(F)cc2s1	0.08	80	80	< 50	< 50	< 50	80	
CCOC(=O)C(C)(C)Sc1nc2cc(N3C(=O)C4=C(CCCC4)C3=O)c(Cl)cc2s1	1.66	< 50	80	< 50	< 50	< 50	60	
CCOC(=O)CCSc1nc2cc(N3C(=O)c4ccccc4C3=O)c(F)cc2s1	5.52							
CCOC(=O)C(C)Sc1nc2cc(N3C(=O)c4ccccc4C3=O)c(Cl)cc2s1 (stereo unspecified)	85.9							
COC(=O)Sc1nc2cc(N3C(=O)C4=C(CCCC4)C3=O)c(Cl)cc2s1	0.52	< 50	60	< 50	< 50	< 50	60	
COC(=O)CSc1nc2cc(N3C(=O)C4=C(CCCC4)C3=O)c(Cl)cc2s1	3.92	< 50	60	< 50	< 50	< 50	60	
COC(=O)CSc1nc2cc(N3C(=O)C4=C(CCCC4)C3=O)c(F)cc2s1	1.22	80	80	60	60	60	80	inhibition of growth at 37.5 g/ha (Setaria faberi [9]): < 50%; inhibition of growth at 37.5 g/ha (Echinochloa crus-galli [10]): < 50%; inhibition of growth at 75 g/ha (Setaria faberi [11]): < 50%; inhibition of growth at 75 g/ha (Amaranthus retroflexus [12]): 80%; inhibition of growth at 75 g/ha (Abutilon theophrasti [13]): 80%; inhibition of growth at 37.5 g/ha (Amaranthus retroflexus [14]): 80%; inhibition of growth at 37.5 g/ha (Abutilon theophrasti [15]): 80%; inhibition of growth at 75 g/ha (Echinochloa crus-galli [16]): 50%; inhibition of growth at 37.5 g/ha (Eclipta prostrata [17]): 80%; inhibition of growth at 37.5 g/ha (Brassica juncea [18]): 50%; inhibition of growth at 37.5 g/ha (Digitaria sanguinalis [19]): < 50%; inhibition of growth at 75 g/ha (Digitaria sanguinalis [20]): 50%; inhibition of growth at 75 g/ha (Eclipta prostrata [21]): 80%; inhibition of growth at 75 g/ha (Brassica juncea [22]): 50%
CCOC(=O)C(C)Sc1nc2cc(N3C(=O)c4ccccc4C3=O)c(F)cc2s1 (stereo unspecified)	132							
CCCOC(=O)CSc1nc2cc(N3C(=O)c4ccccc4C3=O)c(F)cc2s1	1.24		80	< 50	50	< 50		inhibition of growth at 150 g/ha (Abutilon theophrasti [8]): 80%
